Measured values taken from ChEMBL document CHEMBL1154198, “Chemical genetics of Plasmodium falciparum” (Nature, 2010).

Assays:
Plasmodium falciparum [1] = experiment: ST_JUDE: Plasmodium falciparum 3D7 EC50 (uM) as measured by SYBR green dye; assay type: functional, organism-based
Plasmodium falciparum [2] = experiment: ST_JUDE: Plasmodium falciparum K1 EC50 (uM) as measured by SYBR green dye; assay type: functional, organism-based
Plasmodium falciparum [3] = experiment: ST_JUDE: Cytotoxicity against Plasmodium falciparum 3D7; assay type: functional, organism-based
Procedure, shortened: (§1)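 Asexual P. falciparum grown in human erythrocytes, exposed to compounds for 72 h, and growth read as the DNA quantity in treated versus control cultures. Dose-response run at 12 concentrations from 10 μM to 5 nM.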

Plasmodium falciparum [4] = experiment: ST_JUDE: Cytotoxicity against Plasmodium falciparum K1; assay type: functional, organism-based; procedure, shortened: as §1
Plasmodium falciparum [5] = experiment: ST_JUDE: Cytotoxicity against Plasmodium falciparum V1/S; assay type: functional, organism-based
Toxoplasma gondii = experiment: ST_JUDE: Growth inhibition of to Toxoplasma gondii, in human U-2OS cells, as measured by luciferase.; assay type: functional, organism-based; conditions: RH, U2OS
Procedure, shortened: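 T. gondii parasites engineered to express luciferase; drug sensitivity read by luminescence.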

Trypanosoma brucei = experiment: ST_JUDE: Cytotoxicity using luciferase to measure ATP as an indicator of the viability of Trypanosoma brucei; assay type: functional, organism-based
Leishmania major = experiment: ST_JUDE: Cytotoxicity using Alamar Blue to measure viability of Leishmania major; assay type: functional, organism-based
Procedure, shortened: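 L. major promastigotes; drug susceptibility read with Alamar Blue.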

[6] = ST_JUDE: Cytotoxicity using luciferase to measure ATP as an indicator of the viability of human foreskin fibroblast cells (BJ); assay type: toxicity, cell-based
[7] = ST_JUDE: Cytotoxicity using luciferase to measure ATP as an indicator of the viability of human epithelial hepatocellular carcinoma cells (HepG2); assay type: toxicity, cell-based
[8] = ST_JUDE: Cytotoxicity using luciferase to measure ATP as an indicator of the viability of human epithelial embryonic kidney cells (HEK293); assay type: toxicity, cell-based
[9] = ST_JUDE: Cytotoxicity using luciferase to measure ATP as an indicator of the viability of human Burkitt''s lymphoma lymphoblast cells (Raji); assay type: toxicity, cell-based
Plasmodium falciparum [10] = experiment: ST_JUDE: Cytotoxicity against Plasmodium falciparum Dd2; assay type: functional, organism-based
Plasmodium falciparum [11] = experiment: ST_JUDE: Cytotoxicity against Plasmodium falciparum W2; assay type: functional, organism-based
Plasmodium falciparum [12] = experiment: ST_JUDE: Cytotoxicity against Plasmodium falciparum SB-A6; assay type: functional, organism-based
Plasmodium falciparum [13] = experiment: ST_JUDE: Cytotoxicity against Plasmodium falciparum D10 transfected with yeast DHOD; assay type: functional, organism-based

Structure (SMILES)	EC50 (Plasmodium falciparum [1])	EC50 (Plasmodium falciparum [2])	EC50 (Plasmodium falciparum [3])	EC50 (Plasmodium falciparum [4])	EC50 (Plasmodium falciparum [5])	EC50 (Toxoplasma gondii)	EC50 (Trypanosoma brucei)	EC50 (Leishmania major)	EC50 [6]	EC50 [7]	EC50 [8]	EC50 [9]	EC50 (Plasmodium falciparum [10])	EC50 (Plasmodium falciparum [11])	EC50 (Plasmodium falciparum [12])	EC50 (Plasmodium falciparum [13])
CC(C)(C)NC(=O)c1cn(C2CCCCC2)cc(C(=O)NC2CCN(Cc3ccccc3)C2)c1=O (centres undefined)	658 nM	4090 nM	787 nM	1980 nM	4840 nM	> 15700 nM	19900 nM	> 12300 nM	> 28700 nM	> 28700 nM	> 28700 nM	> 28700 nM	507 nM	2140 nM	704 nM	1520 nM
Clc1ccc(Nc2nc(NCc3ccco3)c3ccccc3n2)cc1	797 nM	1710 nM	1260 nM	1830 nM	> 11900 nM	> 25400 nM	9210 nM	0.6 nM	> 46400 nM	24000 nM	31200 nM	> 46400 nM	818 nM	> 11900 nM	388 nM	1150 nM
Cc1ccc2c(c1)N(C)/C(=C/c1cccc[n+]1C)S2	247 nM	179 nM	588 nM	675 nM	566 nM	> 12600 nM	1050 nM	10.7 nM	> 23000 nM	> 23000 nM	> 23000 nM	2180 nM	646 nM	1110 nM	1030 nM	859 nM
COc1ccc(O)c(CN2CCN(c3cc(C)ccc3C)CC2)c1	1370 nM	488 nM	2200 nM	992 nM	660 nM	> 19400 nM	> 34000 nM	> 15200 nM	> 35500 nM	> 35500 nM	> 35500 nM	> 35500 nM	741 nM	566 nM	1290 nM	1230 nM
COCCO/C(O)=C1\C(C)=NC2=C(C(=O)CC(c3ccc(OC)c(OC)c3)C2)C1c1ccc(F)cc1 (centres undefined)	253 nM	94.6 nM	740 nM	518 nM	1620 nM	> 23200 nM	17400 nM	> 18200 nM	> 42400 nM	> 42400 nM	> 42400 nM	> 42400 nM	526 nM	470 nM	2670 nM	2990 nM
CCOc1ccc(Nc2nc(NCc3ccccc3)c3ccccc3n2)cc1	1150 nM	1540 nM	1140 nM	1440 nM	1070 nM	> 21700 nM	5620 nM	8.8 nM	8410 nM	4770 nM	8670 nM	8220 nM	651 nM	> 10200 nM	305 nM	1070 nM
CCOc1ccc(N(C(C)=O)C2=C(N3CCOCC3)C(=O)c3ccccc3C2=O)cc1	54.7 nM	221 nM	69 nM	100 nM	51.5 nM	5190 nM	2960 nM	> 15900 nM	9600 nM	6000 nM	13100 nM	4570 nM	487 nM	1880 nM	58.4 nM	26.6 nM
CC(C)(C)C(=O)N1CCN(c2ccc([N+](=O)[O-])c(NC3CC3)c2)CC1	670 nM	642 nM	1240 nM	1070 nM	1150 nM	> 23800 nM	21300 nM	> 18600 nM	> 43400 nM	> 43400 nM	> 43400 nM	> 43400 nM	1050 nM	480 nM	1240 nM	1360 nM
CCOC(=O)c1cccc(NC(=O)CC2C(=O)N(c3ccc(F)cc3)C(=O)N2CCC(C)C)c1 (centres undefined)	593 nM	1160 nM	945 nM	> 11100 nM	1070 nM	> 23800 nM	11800 nM	> 18600 nM	> 43400 nM	> 43400 nM	> 43400 nM	> 43400 nM	635 nM	> 11100 nM	1060 nM	950 nM
CC1=NC2=C(C(=O)CC(c3ccc(Cl)cc3)C2)C(c2ccc(F)cc2)/C1=C(\O)OC(C)C (centres undefined)	775 nM	779 nM	989 nM	436 nM	821 nM	> 21800 nM	1560 nM	> 17000 nM	> 39800 nM	> 39800 nM	> 39800 nM	> 39800 nM	1300 nM	656 nM	460 nM	649 nM
Cc1ccc(C(O)(CNCc2ccccc2)c2ccc(Br)cc2)cc1 (centres undefined)	2230 nM	1110 nM	2100 nM	1170 nM	1280 nM	> 26500 nM	9550 nM	> 20700 nM	> 48300 nM	20000 nM	> 48300 nM	35500 nM	1470 nM	4370 nM	3450 nM	1730 nM
CCCO/C(O)=C1\C(C)=NC2=C(C(=O)CC(c3ccc(OC)cc3)C2)C1c1ccccc1F (centres undefined)	549 nM	439 nM	495 nM	281 nM	375 nM	> 24400 nM	9660 nM	> 19100 nM	> 44600 nM	> 44600 nM	> 44600 nM	> 44600 nM	636 nM	83.9 nM	243 nM	419 nM
Cc1ccc2c(c1)C=C/C(=C\c1sc3ccccc3[n+]1C)N2C	184 nM	85.7 nM	144 nM	152 nM	147 nM	3950 nM	175 nM	1.2 nM	7950 nM	2250 nM	6530 nM	740 nM	204 nM	15.4 nM	322 nM	192 nM
COc1ccc(NC(=O)C2c3ccccc3C(=O)N(C3CCCC3)C2c2cccs2)cc1 (centres undefined)	979 nM	1220 nM	1230 nM	1170 nM	1020 nM	> 22300 nM	6530 nM	> 17400 nM	> 40700 nM	> 40700 nM	> 40700 nM	> 40700 nM	1110 nM	> 10500 nM	1970 nM	1410 nM
CC(C)(C)c1ccc(S(=O)(=O)NC2=C/C(=N\c3ccc(O)cc3)C(=O)c3ccccc32)cc1	1080 nM	579 nM	600 nM	326 nM	687 nM	> 18000 nM	669 nM	> 14000 nM	4620 nM	2180 nM	7990 nM	4070 nM	1030 nM	385 nM	304 nM	244 nM
CCCO/C(O)=C1\C(C)=NC2=C(C(=O)CC(c3ccc(OC)c(OC)c3)C2)C1c1cccc(Cl)c1 (centres undefined)	536 nM	188 nM	732 nM	426 nM	518 nM	> 20700 nM	5150 nM	> 16200 nM	> 37700 nM	> 37700 nM	> 37700 nM	> 37700 nM	1020 nM	586 nM	199 nM	330 nM
CC(C)c1ccc(S(=O)(=O)NC2=C/C(=N\c3ccc(O)cc3)C(=O)c3ccccc32)cc1	346 nM	125 nM	547 nM	425 nM	836 nM	> 19000 nM	750 nM	> 14900 nM	3580 nM	2220 nM	5470 nM	3020 nM	946 nM	823 nM	290 nM	288 nM
CCCO/C(O)=C1\C(C)=NC2=C(C(=O)CC(c3ccc(OC)cc3)C2)C1c1ccc([N+](=O)[O-])cc1 (centres undefined)	653 nM	1080 nM	3000 nM	1080 nM	1480 nM	> 24800 nM	6940 nM	> 19400 nM	> 45200 nM	> 45200 nM	> 45200 nM	> 45200 nM	1600 nM	> 11600 nM	1030 nM	1530 nM
CC(C)(C)c1cc(C2C(C#N)=C(N)OC3=C2C(=O)CCC3)cc(C(C)(C)C)c1O (centres undefined)	1350 nM	427 nM	1850 nM	1860 nM	1520 nM	1340 nM	5460 nM	> 15500 nM	> 36200 nM	3030 nM	> 36200 nM	3040 nM	2530 nM	3440 nM	2530 nM	2390 nM
